# Laboratory results as given in PubChem BioAssay AID504382 (The Scripps Research Institute Molecular Screening Center, 2011).
# The whole screen tested about 2,500 compounds, of which about 460 (18%) were called active.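 The calls were made as follows: active = mean activation above a cutoff of low control average plus 3 SD from the earlier screen (cut at about 12% in these data); inactive = the rest.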 These entries were drawn from the full list.
# Assay: IANBD-channel fluorescence artefacts in buffer – biochemical, artefact control for cardiac RTF calcium sensitizer project, confirmation (AID 504382)
# Conditions: IANBD fluorescence interference counterscreen, EC20 Ca2+, at 7.2 µM, active compounds read high, scaled: EC20 calcium 0, EC100 calcium 100
# How it was run: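 Also added: EC20 calcium, 0.472 mM; dosing: single nominal 7.2 µM compound dose, 0.7% DMSO final; timing: 15 min, 25 °C; detection: fluorescence intensity, excitation 480 nm, emission 540 nm; replicates: each compound tested in triplicate wells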
row,Structure (SMILES),fluorescence artifact activation
1,COc1ccc(C(=O)Cn2cnc3ccccc3c2=O)cc1OC,0.22% (inactive)
2,CCCCCC(C)NC(=S)NC(=O)c1cc(S(=O)(=O)N2CCOCC2)ccc1C (centres undefined),0.05% (inactive)
3,CC(C)(C)NC(=O)CSc1nnc(-c2ccccn2)n1-c1ccccc1,0.09% (inactive)
4,CC(=O)Nc1ccc(N2C(=O)CSC2c2ccc(F)cc2)cc1 (centres undefined),47.7% (active)
5,COc1cccc(CNC(=O)CN(C)S(=O)(=O)c2ccc3c(c2)c(=O)n(C)c(=O)n3C)c1,0.24% (inactive)
6,CCOc1ccc(NC(=O)C2CCN(S(=O)(=O)c3cccnc3)CC2)cc1,-0.04% (inactive)
7,COc1ccc(/C=N/NC(=O)C(Cc2c[nH]c3ccccc23)NC(=O)OCC(C)C)cc1[N+](=O)[O-] (centres undefined),0.1% (inactive)
8,CCc1cc(=O)n2c([nH]c3ccccc32)c1C#N,0.24% (inactive)
9,N#CCC(=O)N/N=C/c1ccc(N2N=C(c3ccccc3)CC2c2ccccc2)cc1 (centres undefined),-0.02% (inactive)
10,CCC(=O)Nc1ccc2c(c1)nc(CCN1CCN(C)CC1)n2C,20.2% (active)
11,CCOC(=O)C1=C(C)N=c2s/c(=C/c3ccc(OCC(=O)O)c(OC)c3)c(=O)n2C1c1ccc(Cl)cc1 (centres undefined),-0.04% (inactive)
12,O=c1ccc2cc3c4c(c2o1)CCCN4CCC3,9.87% (inactive)
13,Cc1cc(C)n2nc(C(=O)N3CCCC(Nc4ccc(C(C)C)cc4)C3)cc2n1 (centres undefined),2.67% (inactive)
14,Cn1c(/C(C#N)=C(\O)CN2CCN(Cc3ccccc3)CC2)nc2ccccc21,-0.07% (inactive)
15,C=CCOc1ccc(/C=C2\SC(=Nc3cccnc3)NC2=O)cc1,0.04% (inactive)
16,COc1cc(NC(=O)CSc2nc3ccccc3n2-c2ccccc2)c(C)cc1[N+](=O)[O-],0.03% (inactive)
17,CCn1cc(C(=O)NCCC(=O)NCCO)c(=O)c2cc3c(cc21)OCO3,9.79% (inactive)
18,COc1ccc(/C=C2\Oc3cc(OCC(=O)N4CCC(C(=O)O)CC4)ccc3C2=O)c(OC)c1,84% (active)
19,Cc1ccccc1C1CC(=O)Oc2cc(O)ccc21 (centres undefined),0.19% (inactive)
20,O=C1c2ccsc2SCCN1Cc1ccc(F)cc1,7.58% (inactive)
21,O=C(O)CN1C(=O)c2cccc3c(Br)ccc1c23,53.6% (active)
22,O=C(CCN1C(=O)/C(=C/c2cccs2)SC1=S)NNC(=O)c1cccc(O)c1,-0.08% (inactive)
23,CC(=O)c1ccc2noc(-c3ccc(C)cc3)c2c1,0.23% (inactive)
24,NC(=O)NNC1=Nc2cccc3cccc1c23,1.01% (inactive)

row,Structure (SMILES),fluorescence artifact activation
1,Cc1cc[n+](-c2[nH]c(=O)sc2/C=N/NC([S-])=Nc2ccccc2)cc1,1.49% (inactive)
2,CC1(c2ccc(OC(F)F)cc2)NC(=O)N(CC(=O)Nc2ccc(F)cc2)C1=O (centres undefined),0% (inactive)
3,CCN(c1ccc(N=Cc2c(O)n(Cc3ccc(OC)cc3)c(=O)c3ccccc23)cc1)C(C)C,2.13% (inactive)
4,CCOC(=O)c1c(C)[nH]c(C2=NNC(=NC(C)COC)SC2)c1C (centres undefined),22% (active)
5,Cc1ccc(-c2nc(C)sc2CC(=O)O)cc1,14.7% (active)
6,CC1CCN(c2ccc3c(c2)S(=O)(=O)c2cccc(C(=O)NCc4cccc(F)c4)c2C3=O)CC1,0.09% (inactive)
7,CN(C)c1ccc(/C=C(\C#N)C(=O)Nc2nc3c(s2)CCN(Cc2ccccc2)C3)cc1,0.06% (inactive)
8,C=C[C@@](C)(O)CC[C@@H]1[C@@]2(C)CCCC(C)(C)[C@@H]2CC[C@@]1(C)O,0.16% (inactive)
9,O=C(c1ccccc1C(=O)N1CCN(c2ccccc2)CC1)N1CCN(c2ccccc2)CC1,-0.08% (inactive)
10,O=[N+]([O-])c1ccc(NN=Cc2cccc3ccccc23)nc1,7.52% (inactive)
11,CCc1ccc2c(c1)C(NC(C)=O)C(=O)N2CC (centres undefined),-0.03% (inactive)
12,O=C(c1ccc2c(=O)n3c(nc2c1)CCCCC3)N1CCN(c2cccc(Cl)c2)CC1,0.04% (inactive)
13,CCOc1nc(OCC)c2[nH]c(C(=O)O)c(Br)c2n1,0.34% (inactive)
14,COc1ccccc1Nc1nc(N2CCOCC2)nc(N2CCOCC2)n1,0% (inactive)
15,Cc1ccc(S(=O)(=O)N2CCOCC2)cc1NC(=O)CSc1nccn1C,0.07% (inactive)
16,CCOC(=O)C1=C(C)N=c2s/c(=C\c3ccc(OCC(=O)O)cc3)c(=O)n2C1c1ccc(Cl)cc1 (centres undefined),0.05% (inactive)
17,CN(C)c1ccc(/C=C2\N=C(C(C)(C)C)OC2=O)cc1,0.15% (inactive)
18,O=C(COC(=O)C1CCC1)NCc1ccccc1,82.9% (active)
19,Cc1cccc(OCCNc2ccc(C(F)(F)F)cc2[N+](=O)[O-])c1,43.7% (active)
20,CN1CC[C@@H]2C(=O)N3CCc4ccc(Br)cc4[C@@H]3C[C@@H]21,0.24% (inactive)
21,CCOC(=O)C(C)(C)Sc1nc2c(cnn2-c2ccc(Cl)cc2)c(=O)[nH]1,71.5% (active)
22,CC(C)CN(C(=O)CCCc1nc2ccccc2c(=O)[nH]1)c1c(N)n(Cc2ccccc2)c(=O)[nH]c1=O,0.01% (inactive)
23,O=[N+]([O-])c1ccc(C2=NN(c3ccccc3)C(c3ccco3)C2)cc1 (centres undefined),-0.01% (inactive)
24,COC(C(=O)Nc1c(F)cccc1F)c1ccccc1 (centres undefined),0.18% (inactive)

row,Structure (SMILES),fluorescence artifact activation
1,COC(=O)c1cc2c(C)c(C)c3ccccn3c-2c1C(=O)OC,0.46% (inactive)
2,Cc1cc(S(=O)(=O)N2CCCC(C(=O)Nc3ccc(C(=O)O)cc3)C2)ccc1Cl (centres undefined),1.39% (inactive)
3,CC(C)(C)C1(O)CC(C(F)(F)F)=NN1C(=O)CCCc1ccccc1 (centres undefined),0.13% (inactive)
4,O=C(COc1ccc(Cl)cc1)NCc1ccccc1,0.08% (inactive)
5,CCOCCCNC(=S)NCCCNc1nc2c(C)cc(C)cc2cc1C#N,0.14% (inactive)
6,COc1cc(/C=C(\C#N)c2nc3ccccc3[nH]2)cc(OC)c1O,6.16% (inactive)
7,COc1ccc(C(=O)N/N=C/c2sc3ccccc3c2O)cc1,1.31% (inactive)
8,O=S1(=O)CCOC[C@H](CC2CCCCC2)N1Cc1ccccc1,0.05% (inactive)
9,Cc1nn(C)c(C(=O)N2CCc3ccccc32)c1Br,23.4% (active)
10,O=C(Nc1cc2c(cc1Br)OCCCO2)c1cccnc1,-0.06% (inactive)
11,COC(=O)c1c(=O)n(O)c2ccc(OC)cc2[n+]1[O-],0.04% (inactive)
12,CC(C)(C)c1cc[n+](-c2[nH]c(=O)sc2/C=N/NC([S-])=Nc2ccccc2)cc1,1.92% (inactive)
13,CCOc1ccc(CCNC(=O)C2CCCN(S(=O)(=O)N3CCOCC3)C2)cc1OCC (centres undefined),-0.05% (inactive)
14,CN(C)NC(=S)Nc1ccc(S(=O)(=O)N2CCCCC2)cc1,2.09% (inactive)
15,CCOc1ccc2cc(/C=C/C(=O)c3ccco3)c(Cl)nc2c1,0.34% (inactive)
16,COC(=O)CCN(C(=O)c1ccc([N+](=O)[O-])cc1)c1ccccn1,4.76% (inactive)
17,COc1ccccc1C(=O)NN(C)C1=NS(=O)(=O)c2ccccc21,0.12% (inactive)
18,COc1ccccc1CNc1cc(C)ccc1C,415% (active)
19,O=C1CCC(=O)N1CC(O)COc1ccccc1 (centres undefined),61.5% (active)
20,Cc1cccc(OCc2nn[nH]n2)c1C,1.02% (inactive)
21,COc1ccc(C(=O)Nc2ccccc2-c2ccccc2)cc1Cl,0.15% (inactive)
22,CN(CC(=O)N1CCN(c2ncccn2)CC1)S(=O)(=O)c1ccc(Cl)cc1,0% (inactive)
23,Cc1ccc(NC(=O)c2cc(C(=O)c3cc(Cl)ccc3O)cn(-c3ccc(C)cc3)c2=O)cc1,3.68% (inactive)
24,Cc1cccc(NC(=S)Nc2ccc(N3CCOCC3)cc2)c1C,0.78% (inactive)

row,Structure (SMILES),fluorescence artifact activation
1,O=C(c1ccco1)N1CCN(c2ncnc3c(-c4ccc(Cl)cc4)nsc23)CC1,43.5% (active)
2,CCNC(=O)COc1ccc(-c2ccccc2)cc1,0.09% (inactive)
3,CC(=O)Oc1ccc(N2C(=O)C3C(C2=O)C(C(=O)c2ccc(Cl)cc2)N2CCCC32)cc1 (centres undefined),12.2% (active)
4,CCN1/C(=C/C=C/c2oc3ccc(-c4ccccc4)cc3[n+]2CC)Oc2ccc(-c3ccccc3)cc21,-0.02% (inactive)
5,CC1=C/C(=C\C=C(C#N)C#N)N(C)c2ccccc21,0.3% (inactive)
6,Cc1ccc(-c2csc(NC(=O)CSc3nc4ccccc4o3)n2)cc1,0.77% (inactive)
7,O=C(c1ccc([N+](=O)[O-])cc1[N+](=O)[O-])n1cnc2ccccc21,-0.09% (inactive)
8,O=C1Nc2ccccc2/C1=C/c1cnc(-c2ccccc2)[nH]1,36.5% (active)
9,Cc1cccc(N2CCN(C(=O)Cn3nc(Cc4ccncc4)c4ccccc4c3=O)CC2)c1C,4.88% (inactive)
10,O=C/C(=C\Nc1ccc(S(=O)(=O)CCO)cc1)c1nc2cc(Cl)ccc2o1,20.2% (active)
11,O=C(Nc1nc2c(s1)CN(Cc1ccccc1)CC2)c1cccc(S(=O)(=O)N2CCc3ccccc32)c1,-0.03% (inactive)
12,OCCc1c[nH]c2ccccc12,0.07% (inactive)
13,O=C(Oc1ccc2c(c1)O/C(=C\c1ccncc1)C2=O)c1ccccc1,33% (active)
14,CN(C)c1ccc(/C=C/c2cc[n+](C)cc2)cc1,14.5% (active)
15,COc1ccccc1NS(=O)(=O)c1ccccc1C#N,-0.04% (inactive)
16,O=[N+]([O-])c1cc(-c2ccn[nH]2)ccc1Cl,-0.08% (inactive)
17,COc1ccc(C)cc1Nc1n[n+](-c2ccccc2)c(-c2cc([N+](=O)[O-])cc(OC)c2O)s1,-0.11% (inactive)
18,COC(=O)CCCNC(=O)CCc1nnc(-c2ccc(-c3ccccc3)cc2)o1,-0.05% (inactive)
19,Cc1ccc(-c2nn(-c3ccccc3)cc2/C=C2\SC(=S)N(CCCCCC(=O)O)C2=O)o1,3.75% (inactive)
20,CN(C)c1ccc(/C=C/C(=O)c2ccc3c(c2)OCO3)cc1,2.49% (inactive)
21,CN1CCN(CCNC(=O)Nc2ccc(Cl)cc2)CC1,3.25% (inactive)
22,CSc1nnc(-c2ccc(S(=O)(=O)N3CCCC3)cc2)n1C,0.02% (inactive)
